This note sets out measurements from ChEMBL document CHEMBL4011626, “Structure-Based Optimization of Pyridoxal 5'-Phosphate-Dependent Transaminase Enzyme (BioA) Inhibitors that Target Biotin Biosynthesis in Mycobacterium tuberculosis” (J Med Chem, 2017).

A word on the pKd: it is −log10 of the Kd, conventionally taken in molar units. Low readings indicate a high Kd, high ones a low Kd.

Each structure is given as a SMILES string. pKd: −log10 of the molar value.

System in one assay: not listed separately
Description: Binding affinity to N-terminally His-tagged Mycobacterium tuberculosis BioA overexpressed in Escherichia coli by ITC method. A digest of the protocol:
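BioA loaded with PLP by adding 1 mM PLP after size exclusion, then buffer-exchanged into 25 mM HEPES pH 7.5, 50 mM NaCl. Titrated at 25 °C: 10 μM BioA, ligand 100 μM with DMSO matched, 2 μL injections 150 s apart, 750 rpm. First injection discarded; dilution heats corrected; curve fit gives KA, KD = 1/KA. Triplicate, mean ± standard error.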
Take `CC(=O)c1ccc(N2CCN(C(=O)c3ccc4c(c3)OCO4)CC2)cc1`: the negative logarithm of the Kd (pKd) is 6.97.

As for `CC(=O)c1ccc(N2CCN(C(=O)c3cccc(Cl)c3)CC2)s1`, the pKd is 6.49. `CC(=O)c1ccc(N2CCN(C(=O)c3cccc(Cl)c3)CC2)cc1` showed a negative logarithm of the Kd (pKd) of 6.80. Turning to `O=C1CCc2cc(N3CCN(C(=O)c4cccc(Cl)c4)CC3)ccc21`, the pKd is 6.88. In the case of `O=C1OCc2cc(N3CCN(C(=O)c4cccc(Cl)c4)CC3)ccc21`, the negative-log Kd (pKd) is 6.16. In turn, `CN1Cc2cc(N3CCN(C(=O)c4cccc(Cl)c4)CC3)ccc2C1=O` had a negative logarithm of the Kd (pKd) of 6.06.

The compound `O=C1CCc2cc(N3CCN(C(=O)c4ccc5c(c4)OCO5)CC3)ccc21` gave a negative logarithm of the Kd (pKd) of 7.13.

The subject of the next assay is Mycobacterium tuberculosis. Description: Inhibition of Bio-A overexpressed in Mycobacterium tuberculosis in presence of anhydrotetracycline after 9 days. In short, it runs like this:
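BioA-overexpressing or BioA-underexpressing Mtb strains were pregrown in Sauton's with 1 μM biotin, washed twice, and seeded at OD580 0.03 in biotin-free medium with 200 ng/mL anhydrotetracycline to set BioA expression. Compounds were tested at 0.2–50 μM final at 37 °C. OD580 was read after 9 days. MIC is the concentration giving 50% inhibition. Triplicate, two biological replicates.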
Take `CC(=O)c1ccc(N2CCC(C(=O)c3cccc(Cl)c3)CC2)cc1`: the MIC50 was 9.2 µM. For `CC(=O)c1ccc(N2CCN(C(=O)c3ccc4c(c3)OCO4)CC2)cc1`, the MIC50 was found to be 31.1 µM and the MIC90 is above 50 µM. In the case of `O=C(c1cccc(Cl)c1)N1CCN(c2ccc(-c3ccccn3)cc2)CC1`, the MIC50 is above 50 µM.

`O=C(c1cccc(Cl)c1)N1CCN(c2ccc([N+](=O)[O-])cc2)CC1`: the MIC50 was found to be 20.9 µM. `CC(=O)c1ccc(-c2cn(Cc3cccc(Cl)c3)nn2)s1`: the MIC50 is above 50 µM. The same measure, in the same setting: the same measure for `Cc1noc(-c2ccc(N3CCN(C(=O)c4cccc(Cl)c4)CC3)cc2)n1`: above 50 µM.

Turning to `CCC(=O)N1CCN(c2ccc(C(C)=O)cc2)CC1`, the MIC50 is above 50 µM. The same measure, in the same setting: under `CC(=O)c1ccc(-c2cn(Cc3cccc(Cl)c3)nn2)cc1` stands above 50 µM. Regarding `CC(=O)c1ccc(N2CCN(C(=O)c3cccc(Cl)c3)CC2)s1`, the MIC50 was determined as 7.6 µM. `CC(=O)c1ccc(N2CCN(C(=O)c3ccc4c(c3)OCCCO4)CC2)cc1`: the MIC50 was above 50 µM.

Take `CC(=O)c1ccc(N2CCN(C(=O)c3cnn(C)c3)CC2)cc1`: the MIC50 was above 50 µM.

For the compound `CC(=O)c1ccc(N2CCN(C(=O)CC(C)C)CC2)cc1`, the MIC50 was above 50 µM. Consider `CCCCCC(=O)N1CCN(c2ccc(C(C)=O)cc2)CC1`, for which the MIC50 was found to be 47.6 µM. On to `CC(=O)c1ccc(N2CCN(C(=O)c3ccc4c(c3)OCCO4)CC2)cc1`, for which the MIC50 was above 50 µM. Regarding `CC(=O)c1ccc(N2CCN(C(=O)c3cscn3)CC2)cc1`, the MIC50 was above 50 µM. As for `CC(=O)c1ccc(N2CCN(C(=O)c3cncc(Cl)c3)CC2)cc1`, the MIC50 is above 50 µM. As to `COc1cc(Cl)cc(C(=O)N2CCN(c3ccc(C(C)=O)cc3)CC2)c1`, the MIC50 is above 50 µM. Take `O=C(c1cccc(Cl)c1)N1CCN(c2ccc(-c3ccno3)cc2)CC1`: the MIC50 amounted to 38.9 µM. For the compound `O=C(c1cccc(Cl)c1)N1CCN(c2ccc3c(c2)COC3)CC1`, the MIC50 was above 50 µM.

For the compound `CC(=O)c1ccc(N2CCN(C(=O)c3cc(Cl)cc(Cl)c3)CC2)cc1`, the MIC50 is above 50 µM. `CC(=O)c1ccc(N2CCN(C(=O)c3cccc(Cl)c3)CC2)cc1`: the MIC50 was determined as 7.5 µM. In the case of `C/C(=N\O)c1ccc(N2CCN(C(=O)c3cccc(Cl)c3)CC2)cc1`, the MIC50 is above 50 µM. With `O=C1CCc2cc(N3CCN(C(=O)c4cccc(Cl)c4)CC3)ccc21`, the MIC50 amounted to 8.1 µM. In the case of `CC(=O)c1ccc(N2CCN(C(=O)c3ccc(Cl)c(Cl)c3)CC2)cc1`, the MIC50 stood at 17.7 µM. On the same count and under the same terms, the same measure for `O=C1OCc2cc(N3CCN(C(=O)c4cccc(Cl)c4)CC3)ccc21`: above 50 µM; for `COc1ccc(-c2ccc(N3CCN(C(=O)c4cccc(Cl)c4)CC3)cc2)nc1`: above 50 µM. The same measure, in the same setting: the same measure for `Cn1nnnc1-c1ccc(N2CCN(C(=O)c3cccc(Cl)c3)CC2)cc1`: above 50 µM; for `COC(=O)c1ccc(N2CCN(C(=O)c3cccc(Cl)c3)CC2)cc1`: above 50 µM; for `N#Cc1ccc(N2CCN(C(=O)c3cccc(Cl)c3)CC2)cc1`: 45.9 µM. `CC(=O)c1ccc(N2CCC(C(=O)c3ccc4c(c3)OCO4)CC2)cc1`: the MIC50 was above 50 µM.

As to `CC(=O)c1cccc(N2CCN(C(=O)c3cccc(Cl)c3)CC2)c1`, the MIC50 is above 50 µM. Take `CCCC(=O)N1CCN(c2ccc(C(C)=O)cc2)CC1`: the MIC50 is above 50 µM. The same measure, in the same setting: the same measure for `CC(=O)c1ccc(N2CCN(C(=O)c3cccnc3)CC2)cc1`: above 50 µM; for `CN1Cc2cc(N3CCN(C(=O)c4cccc(Cl)c4)CC3)ccc2C1=O`: above 50 µM. With `O=C1CCc2cc(N3CCN(C(=O)c4ccc5c(c4)OCO5)CC3)ccc21`, the MIC50 amounted to 2.8 µM.
